Measured values from PMC9157599 (Materials Today Bio, 2022).
Numbered stars: 1 amine (or outer) side, 2 acyl side, 3 side chain; on linkers, the order of the positions; unused ones are H or OH. Square brackets hold non-standard residues; d marks the D form. Peptide text beside a SMILES is read from it. * marks the point of attachment. DAMPA = CN(Cc1cnc2nc(N)nc(N)c2n1)c1ccc(C(=O)*)cc1; γGlu = O=C(O)[C@H](CCC(=O)[*:2])N[*:1]

Columns and labels:
RA-FLS [1] = test: Wound-healing; type: cell-based; details: 100 μM, 48 h culture then scratch, n = 6
Procedure, shortened: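 RA-FLS were serum-starved 12 h, mixed with hydrogels (formed from 100 μM peptide) or MTX solution (100 μM), and cultured 48 h. Monolayers were then scratched. Migration rate was calculated from healed area after a further 12 and 24 h, n = 6.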

RA-FLS [2] = test: Transwell invasion assay; type: cell-based; details: transwell with Matrigel, 100 μM, 24 h, n = 6
Procedure, shortened: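 RA-FLS were serum-starved 12 h and mixed with hydrogels or MTX solution (100 μM). They were seeded in the upper transwell chamber in serum-free medium with 12.5% Matrigel, with 20% FBS medium below as chemoattractant. After 24 h, invaded cells were stained with 2% crystal violet and counted microscopically, n = 6.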

[3] = tested on: M1 macrophages (LPS-induced RAW264.7); test: RT-qPCR of M1 markers in LPS-induced RAW264.7; type: cell-based, Mice; details: 100 μM, 24 h, compared to control group (LPS), n = 3
Procedure, shortened: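 RAW264.7 cells were polarised to M1 with 1% w/v LPS medium for 24 h, then treated with test compound or hydrogel (100 μM) for 24 h. Total RNA was extracted with TRIzol, and iNOS, IL-6 and TNF-α mRNA were quantified by RT-qPCR.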

RAW264.7 cells = test: Immunofluorescence staining of iNOS and CD206 on RAW264.7; type: cell-based, Mice; details: 100 μM, 24 h
Procedure, shortened: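 RAW264.7 cells were polarised with 1% w/v LPS-containing medium for 24 h, then exposed to test compound or hydrogel (100 μM) for another 24 h. Cells were immunostained for iNOS (M1) and CD206 (M2) and imaged by fluorescence.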

AIA mice [4] = test: Therapeutic effect in adjuvant-induced arthritis; type: in vivo, C57BL/6 mice; details: n = 5; for paw swelling after 4 weeks of treatment: 20 μL intra-articular, both knees, twice a week for 4 weeks; for clinical score: dynamic, up to 28 days; for skin temperature of hind paws: infrared camera, 28th day after administration
Procedure, shortened: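 Male C57BL/6 AIA mice (CFA s.c. in the fore underarm; IFA into both hind pads a week later; treatment after one further week) were randomised to groups of n = 5. Dosing was 20 μL intra-articular into both knees twice weekly for 4 weeks. Arthritis was scored clinically, joint diameter was measured weekly by vernier caliper, and hind-paw skin temperature was recorded by infrared camera on day 28.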

AIA mice [5] = test: Histology and immunohistochemistry of knee joints of AIA mice; type: in vivo, C57BL/6 mice; details: day 28
Procedure, shortened: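 Male 8-week C57BL/6 mice received CFA (1% w/v) s.c. in the fore underarm, then the same dose of IFA into both hind pads a week later. One week on, 20 μL test hydrogel or PBS was given intra-articularly into both knees twice weekly for 4 weeks (n = 5). On day 28 knees were fixed in 4% paraformaldehyde, EDTA-decalcified 30 days, stained H&E and safranin-O/fast green, and Mankin-scored.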

AIA mice [6] = test: Immunofluorescence staining of synovial tissues of AIA mice; type: in vivo, C57BL/6 mice; details: for fluorescence signal of iNOS (M1 macrophages) in synovial tissues: n = 3; for synovial pannus / neovascularization (CD31 expression): n = 3 (Fig. 6c, Figure S14)
Procedure, shortened: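 AIA was induced in male C57BL/6 mice with CFA s.c., followed a week later by IFA into the hind pads. Knees received 20 μL intra-articular treatment twice weekly for 4 weeks. Knee joint sections were stained overnight at 4 °C with antibodies to CD31, F4/80, CD206 or iNOS (1:300), then Alexa Fluor 488 or Cy3 secondaries (1:8000, 2 h, room temperature) and DAPI. Imaging was by fluorescence microscopy, n = 3.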

proteinase K = proteinase K (Parengyodontium album, UniProt P06873); test: Biostability of hydrogels exposed to proteinase K; type: in vitro ADME; details: for change of HPLC peak after addition of proteinase K: 37 °C, HPLC spectra (Fig. 1e)
Procedure, shortened: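 Peptide (1 mg in 5 mL PBS) incubated at 37 °C with proteinase K (3.2 units/mL). Aliquots were taken at each time point and analysed by reverse-phase HPLC on a C18 column, eluting with MeOH and water (each with 0.05% TFA).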

[7] = tested on: RA synovial fibroblast (RA-FLS); test: MTT cell viability, RA-FLS; type: cell-based; details: 48 h
Procedure, shortened: (§1)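 Cells were seeded at 10^4 per well and exposed for 48 h to test compound or hydrogel at 200, 100, 50, 10, 5 or 0 μM. Viability was read by MTT absorbance at 490 nm.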

[8] = Gelation by heating-cooling and recovery after injection; type: physicochemical
Procedure, shortened: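 Gels were formed by dissolving peptide in PBS/Na2CO3 (pH 7.4), heating 30 s (flame or 100 °C water bath), then cooling at room temperature. Samples went onto the rheometer right after gelation: 40 mm parallel plates, 500 μm gap, frequency sweep 0.1–100 rad/s at 1% strain. Gel was measured before and after injection.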

mouse fibroblast (L929) = test: MTT cell viability, L929; type: cell-based; details: 5-200 μM, 48 h, n = 3
Procedure, shortened: as §1

[9] = tested on: human umbilical vein endothelial cell (HUVEC); test: MTT cell viability, HUVEC; type: cell-based; details: 5-200 μM, 48 h, n = 3
Procedure, shortened: as §1

L929 = test: Live/dead staining, L929; type: cell-based, mouse; details: 100 μM, 48 h, Calcein AM/PI; MTX-loaded compared to MTX-GFFY and free MTX groups
Procedure, shortened: (§2)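 Cells were exposed to hydrogels or free MTX (100 μM) for 48 h, stained with Calcein AM (live) and propidium iodide (dead), and imaged by fluorescence microscopy.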

HUVEC = test: Live/dead staining, HUVEC; type: cell-based, human; details: 100 μM, 48 h, Calcein AM/PI; MTX-loaded compared to MTX-GFFY and free MTX groups
Procedure, shortened: as §2

RA-FLS [10] = test: Live/dead staining, RA-FLS; type: cell-based; details: 100 μM, 48 h, Calcein AM/PI
[11] = tested on: M1 macrophages (LPS-induced RAW264.7); test: Western blot of M1 markers in RAW264.7; type: cell-based, Mice; details: 100 μM, 24 h, compared to control group (LPS), n = 3
Procedure, shortened: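 RAW264.7 cells were polarised with […] LPS for 24 h, then treated with test compound or hydrogel (100 μM) for 24 h. Lysate protein was quantified by Bradford assay, run on 10% SDS-PAGE and transferred to PVDF. Membranes were probed overnight at 4 °C for iNOS, IL-6 and TNF-α, then secondary antibody for 120 min at room temperature. Detection was by chemiluminescence, with tubulin reference and densitometry, n = 3.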

AIA mice [12] = test: Serum inflammatory cytokines in AIA mice; type: in vivo, C57BL/6 mice; details: compared to PBS group, without statistical difference, n = 3 (Figure S13)
[13] = hydrogel exposed to proteinase K at 37 °C, images (Figure S8)

Sequence of proteinase K (P06873 106-384, species assumed): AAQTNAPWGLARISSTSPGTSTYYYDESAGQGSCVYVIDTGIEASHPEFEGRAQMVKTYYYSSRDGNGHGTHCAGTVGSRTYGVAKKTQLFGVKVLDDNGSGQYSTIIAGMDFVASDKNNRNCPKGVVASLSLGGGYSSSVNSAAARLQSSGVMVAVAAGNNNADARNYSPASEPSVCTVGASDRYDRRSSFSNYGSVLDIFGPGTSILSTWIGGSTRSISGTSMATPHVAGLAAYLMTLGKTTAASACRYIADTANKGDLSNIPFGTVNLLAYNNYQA

SMILES	wound-healing rate at 24 h (RA-FLS [1]) [%]	RA-FLS invasion into the lower chamber (cell numbers) (RA-FLS [2])	relative gene expression of M1 markers (IL-6, TNF-α, iNOS) [3]	expression of iNOS (M1 marker) in RAW264.7 cells (RAW264.7 cells)	paw swelling after 4 weeks of treatment (AIA mice [4])	clinical score (AIA mice [4])	skin temperature of hind paws (AIA mice [4])	synovial hyperplasia and joint structure (H&E staining) (AIA mice [5])	fluorescence signal of iNOS (M1 macrophages) in synovial tissues (AIA mice [6])	synovial pannus / neovascularization (CD31 expression) (AIA mice [6])	change of HPLC peak after addition of proteinase K (proteinase K)	also measured
CN(Cc1cnc2nc(N)nc(N)c2n1)c1ccc(C(=O)N[C@@H](CCC(=O)O)C(=O)O)cc1 [MTX, methotrexate, reference compound]	100	inhibited approximately half	not obvious	significantly decreased	paw swelling was alleviated	gradually decreased	below 33 °C	synovial evasion was inhibited	significantly decreased	lowest among all treatment groups		wound-healing rate at 12 h (RA-FLS [1]; 12 h): 50%
CN(Cc1cnc2nc(N)nc(N)c2n1)c1ccc(C(=O)N[C@@H](CCC(=O)NCC(=O)N[C@@H](Cc2ccccc2)C(=O)N[C@@H](Cc2ccccc2)C(=O)N[C@@H](Cc2ccc(O)cc2)C(=O)O)C(=O)O)cc1 [MTX-GFFY] ({DAMPA-γGlu}-GFFY-OH)	50	obviously decreased			paw swelling was alleviated		below 33 °C	synovial evasion was inhibited	significantly decreased		gradually decreased	time after which hydrogel became flowable (proteinase K; [13]): 1 days; effect on RA-FLS at 100 μM ([7]; 100 μM): mild effects
CN(Cc1cnc2nc(N)nc(N)c2n1)c1ccc(C(=O)N[C@@H](CCC(=O)NCC(=O)N[C@H](Cc2ccccc2)C(=O)N[C@H](Cc2ccccc2)C(=O)N[C@H](Cc2ccc(O)cc2)C(=O)O)C(=O)O)cc1 [MTX-G^DF^DF^DY] ({DAMPA-γGlu}-G[dF][dF][dY]-OH)	40	obviously decreased	all marker genes of M1 macrophages were significantly down-regulated	strongest inhibitory effect	effectively relieved paw swelling	lowest among all groups		knee joint structure was well protected	lowest	lowest among all treatment groups	had no obvious change	time hydrogel was stable in vitro (proteinase K; [13]): approximately 5 days; time until hydrogel became stable (dynamic gelation process) ([8]; 10.317 mM (1 wt%) peptide in PBS, heating-cooling process (Figure S3)): ≤ 2 min; time to return to gel after injection ([8]; rheology before and after injection (Fig. 1d)): 5 min; effect on cell proliferation / cytotoxicity, L929 (mouse fibroblast (L929)): reduced the cytotoxicity; effect on cell proliferation / cytotoxicity, HUVEC [9]: reduced the cytotoxicity; effect on RA-FLS proliferation at 50 μM ([7]; 50 μM): significantly inhibited RA-FLS proliferation; live/dead staining, L929 (L929): less L929 and HUVEC cells were dead; live/dead staining, HUVEC (HUVEC): less L929 and HUVEC cells were dead; live/dead staining, RA-FLS (RA-FLS [10]): significantly enhanced the ratio of dead cells/live cells; expression of M1 macrophage related proteins (iNOS, IL-6, TNF-α) [11]: best inhibitory effect; IL-6 expression level in synovial tissue (immunohistochemistry) (AIA mice [5]): decreased to a similar level to normal group; level of serum IL-6 (AIA mice [12]): slightly lower; level of serum TNF-α (AIA mice [12]): slightly lower
